Data reported in ChEMBL document CHEMBL4665829, “Synthesis, Structure-Activity Relationship, and Antimalarial Efficacy of 6-Chloro-2-arylvinylquinolines” (J Med Chem, 2020).
Calls of active or inactive are those of the source. The rule behind the calls is not given here.

System: not listed separately
Experiment: Intrinsic clearance in mouse liver microsomes assessed as parent compound at 1 uM after 60 mins in presence of NADPH by LC-MS analysis
Format: ADME, Microsome
Details: not given
Method in brief: (§1)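 Mouse liver microsomes (0.5 mg/mL final protein) in 0.1 M phosphate, pH 7.4, with compound at 1 μM, 37 °C with shaking. Aliquots were quenched in cold acetonitrile and centrifuged; LC–MS gave parent peak area at 60 min relative to 0 min.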

SMILES	CLH [µL/min/mg]
FC(F)(F)c1ccc(/C=C/c2cc(NCCCCN3CCOCC3)c3cc(Cl)ccc3n2)cc1	21.4
CN(C)CCNc1cc(/C=C/c2ccncc2)nc2ccc(Cl)cc12	62.2
CCN(CC)CCCC(C)Nc1cc(/C=C/c2ccc([N+](=O)[O-])cc2)nc2ccc(OC)cc12 (stereo unspecified)	33.4
Fc1ccc(/C=C/c2cc(NCc3ccccn3)c3cc(Cl)ccc3n2)cc1	21.2

System: Plasmodium falciparum
Experiment: Antiplasmodial activity against chloroquine-sensitive Plasmodium falciparum 3D7 infected in human erythrocytes assessed as reduction in microbial growth after 72 hrs by SYBR green I staining based fluorescence assay
Format: functional, organism-based
Details: 3D7, Erythrocyte
Method in brief: (§2)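 SYBR Green I assay: twofold serial dilutions on P. falciparum cultures at 1% parasitemia, 1% hematocrit, 37 °C, 5% CO₂, 72 h, max 0.1% DMSO. DMSO and CQ as growth and inhibition controls. Plates frozen at −80 °C, thawed, lysed in Tris/saponin/EDTA/Triton buffer with 0.01% SYBR Green I, 1 h dark at room temperature. Fluorescence read at 485 ex/530 em. EC50 by nonlinear dose–response fit.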

SMILES	EC50 [nM]
FC(F)(F)c1ccc(/C=C/c2cc(NCCCCN3CCOCC3)c3cc(Cl)ccc3n2)cc1	73.8
CN(C)CCNc1cc(/C=C/c2ccncc2)nc2ccc(Cl)cc12	56.6
CCN(CC)CCCC(C)Nc1cc(/C=C/c2ccc([N+](=O)[O-])cc2)nc2ccc(OC)cc12 (stereo unspecified)	119
Fc1ccc(/C=C/c2cc(NCc3ccccn3)c3cc(Cl)ccc3n2)cc1	248

System: Plasmodium falciparum
Experiment: Parasiticidal activity against chloroquine-resistant Plasmodium falciparum Dd2 infected in RBC assessed as reduction in parasitemia at 6.6 nM incubated for 48 hrs followed by compound washout and then incubated for 96 hrs by Giemsa staining based microscopic analysis
Format: functional, organism-based
Details: not given
Method in brief: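 Controls: 0.15% DMSO, DHA 50 nM, atovaquone 6.6 nM. Drug removed by three RPMI washes, then parasitemia followed daily for 96 h by Giemsa thin smears. Three independent biological replicates.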

SMILES	Activity
O=C1C(O)=C([C@H]2CC[C@H](c3ccc(Cl)cc3)CC2)C(=O)c2ccccc21	Active

System: not listed separately
Experiment: Stability of compound in mouse liver microsomes assessed as parent compound remaining after 60 mins in presence of NADPH by LC-MS analysis
Format: ADME, Microsome
Details: read-out: Stabilty

SMILES	remaining at 1 h [%]
CCN(CC)CCCC(C)Nc1cc(/C=C/c2ccc([N+](=O)[O-])cc2)nc2ccc(OC)cc12 (stereo unspecified)	47.8

System: Plasmodium falciparum
Experiment: Antiplasmodial activity against late trophozoite synchronized chloroquine-resistant Plasmodium falciparum Dd2 reduction in microbial growth at 6.6 nM measured after 12 hrs by Giemsa staining-based microscopic analysis
Format: functional, organism-based
Details: not given
Method in brief: (§3)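 Dd2 cultures tightly synchronized by magnetic separation and sorbitol were dosed at 5 × EC50 at 6, 18, 30 or 42 h post-invasion. Controls: DHA 50 nM, atovaquone 6.6 nM, DMSO 0.1%. Sampled every 12 h for Giemsa thin smears and for flow cytometry: glutaraldehyde/paraformaldehyde fixation, Triton permeabilization, RNAse, 500 nM YOYO-1, 500,000 events/sample. Three independent biological replicates.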

SMILES	Activity
O=C1C(O)=C([C@H]2CC[C@H](c3ccc(Cl)cc3)CC2)C(=O)c2ccccc21	inactive

System: not listed separately
Experiment: Stability of compound in mouse liver microsomes assessed as parent compound remaining at 1 uM after 60 mins in presence of NADPH by LC-MS analysis
Format: ADME, Microsome
Details: 1 h
Method in brief: as §1

SMILES	Stabilty [%]
FC(F)(F)c1ccc(/C=C/c2cc(NCCCCN3CCOCC3)c3cc(Cl)ccc3n2)cc1	52.7
CN(C)CCNc1cc(/C=C/c2ccncc2)nc2ccc(Cl)cc12	15.5
CCN(CC)CCCC(C)Nc1cc(/C=C/c2ccc([N+](=O)[O-])cc2)nc2ccc(OC)cc12 (stereo unspecified)	36.7
Fc1ccc(/C=C/c2cc(NCc3ccccn3)c3cc(Cl)ccc3n2)cc1	52.9

System: not listed separately
Experiment: Drug level in mouse liver microsomes treated with 6-chloro-2-(4-fluorostyryl)-N-(2-(4-methylpiperazin-1-yl)ethyl)quinolin-4-amine measured up to 60 mins by LC-MS analysis
Format: ADME, Microsome
Details: 1 h
Method in brief: (§4)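 Microsomal incubations: mouse liver microsomes at 0.5 mg/mL, 1 μM compound, pH 7.4 phosphate, 37 °C, NADPH-regenerating system. The metabolite mixture was analysed by LC–MS after 15, 30 and 60 min.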

Drug uptake	SMILES
Active	Fc1ccc(/C=C/c2cc(NCCN3CCNCC3)c3cc(Cl)ccc3n2)cc1

System: not listed separately
Experiment: Resistant index, ratio of EC50 for antiplasmodial activity against chloroquine-resistant Plasmodium falciparum Dd2 to antiplasmodial activity against chloroquine-sensitive Plasmodium falciparum 3D7
Format: functional
Details: not given

SMILES	Ratio EC50
FC(F)(F)c1ccc(/C=C/c2cc(NCCCCN3CCOCC3)c3cc(Cl)ccc3n2)cc1	0.4
CN(C)CCNc1cc(/C=C/c2ccncc2)nc2ccc(Cl)cc12	0.5
CCN(CC)CCCC(C)Nc1cc(/C=C/c2ccc([N+](=O)[O-])cc2)nc2ccc(OC)cc12 (stereo unspecified)	0.6
Fc1ccc(/C=C/c2cc(NCc3ccccn3)c3cc(Cl)ccc3n2)cc1	0.6

System: not listed separately
Experiment: Drug level in mouse liver microsomes treated with 6-chloro-N-(4-morpholinobutyl)-2-(2-(pyridin-4-yl)vinyl)quinolin-4-amine measured up to 60 mins by LC-MS analysis
Format: ADME, Microsome
Details: 1 h
Method in brief: as §4

Drug uptake	SMILES
Active	OCCNCCCCNc1cc(/C=C/c2ccncc2)nc2ccc(Cl)cc12
Active	NCCCCNc1cc(/C=C/c2ccncc2)nc2ccc(Cl)cc12

System: Plasmodium falciparum
Experiment: Antiplasmodial activity against late trophozoite synchronized chloroquine-resistant Plasmodium falciparum Dd2 reduction in microbial growth at 6.6 nM measured after 12 hrs by YOYO-1 staining-based flow cytometric analysis
Format: functional, organism-based
Details: not given
Method in brief: as §3

SMILES	Activity
O=C1C(O)=C([C@H]2CC[C@H](c3ccc(Cl)cc3)CC2)C(=O)c2ccccc21	inactive

System: not listed separately
Experiment: Drug level in mouse liver microsomes treated with N1,N1-diethyl-N4-(6-methoxy-2-(4-nitrostyryl)quinolin-4-yl)pentane-1,4-diamine measured up to 60 mins by LC-MS analysis
Format: ADME, Microsome
Details: 1 h
Method in brief: as §4

Drug uptake	SMILES
Active	CCNCCCC(C)Nc1cc(/C=C/c2ccc([N+](=O)[O-])cc2)nc2ccc(OC)cc12 (stereo unspecified)
Active	CCN(CC)CCCC(C)Nc1cc(/C=C/c2ccc([N+](=O)[O-])cc2)nc2ccc(O)cc12 (stereo unspecified)

System: not listed separately
Experiment: Half life in mouse liver microsomes after 60 mins in presence of NADPH by LC-MS analysis
Format: ADME, Microsome
Details: not given

SMILES	half-life [min]
CCN(CC)CCCC(C)Nc1cc(/C=C/c2ccc([N+](=O)[O-])cc2)nc2ccc(OC)cc12 (stereo unspecified)	56.2

System: HepG2
Experiment: Cytotoxicity against human HepG2 cells assessed as reduction in cell viability after 48 hrs by MTS assay
Format: cell-based
Details: HepG2, 48 h
Method in brief: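 HepG2 cells were seeded at 2250 per well and grown 24 h at 37 °C, 5% CO₂. Serial dilutions starting at 25 μM were added for a further 48 h. MTS was then added for 3 h at 37 °C and absorbance read at 490 nm. EC₅₀ came from nonlinear dose–response fits.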

SMILES	EC50 [nM]
FC(F)(F)c1ccc(/C=C/c2cc(NCCCCN3CCOCC3)c3cc(Cl)ccc3n2)cc1	10200
CN(C)CCNc1cc(/C=C/c2ccncc2)nc2ccc(Cl)cc12	6110
CCN(CC)CCCC(C)Nc1cc(/C=C/c2ccc([N+](=O)[O-])cc2)nc2ccc(OC)cc12 (stereo unspecified)	7020
Fc1ccc(/C=C/c2cc(NCc3ccccn3)c3cc(Cl)ccc3n2)cc1	19800

System: Plasmodium falciparum
Experiment: Antiplasmodial activity against chloroquine-resistant Plasmodium falciparum Dd2 infected in human erythrocytes assessed as reduction in microbial growth after 72 hrs by SYBR green I staining based fluorescence assay
Format: functional, organism-based
Details: Dd2, Erythrocyte
Method in brief: as §2

SMILES	EC50 [nM]
FC(F)(F)c1ccc(/C=C/c2cc(NCCCCN3CCOCC3)c3cc(Cl)ccc3n2)cc1	30.7
CN(C)CCNc1cc(/C=C/c2ccncc2)nc2ccc(Cl)cc12	28.8
CCN(CC)CCCC(C)Nc1cc(/C=C/c2ccc([N+](=O)[O-])cc2)nc2ccc(OC)cc12 (stereo unspecified)	67
Fc1ccc(/C=C/c2cc(NCc3ccccn3)c3cc(Cl)ccc3n2)cc1	156

System: not listed separately
Experiment: Half life in mouse liver microsomes at 1 uM after 60 mins in presence of NADPH by LC-MS analysis
Format: ADME, Microsome
Details: 1 h
Method in brief: as §1

SMILES	t1/2 [min]
FC(F)(F)c1ccc(/C=C/c2cc(NCCCCN3CCOCC3)c3cc(Cl)ccc3n2)cc1	64.9
CN(C)CCNc1cc(/C=C/c2ccncc2)nc2ccc(Cl)cc12	22.3
Fc1ccc(/C=C/c2cc(NCc3ccccn3)c3cc(Cl)ccc3n2)cc1	65.3

System: not listed separately
Experiment: Selectivity index, ratio of EC50 for cytotoxicity against human HepG2 cells to antiplasmodial activity against chloroquine-resistant Plasmodium falciparum Dd2
Format: toxicity, cell-based
Details: read-out: Ratio EC50

SMILES	selectivity ratio
FC(F)(F)c1ccc(/C=C/c2cc(NCCCCN3CCOCC3)c3cc(Cl)ccc3n2)cc1	332
CN(C)CCNc1cc(/C=C/c2ccncc2)nc2ccc(Cl)cc12	212
CCN(CC)CCCC(C)Nc1cc(/C=C/c2ccc([N+](=O)[O-])cc2)nc2ccc(OC)cc12 (stereo unspecified)	105
Fc1ccc(/C=C/c2cc(NCc3ccccn3)c3cc(Cl)ccc3n2)cc1	127
